In assay [1] the test system is Helicobacter pylori. The experiment in a line: Bactericidal activity against CagA-deficient Helicobacter pylori G204 isolated from chronic gastritis patient compound exposure followed by incubation on Columbia-blood agar plate for 3 to 5 days. As to conditions: TDE = time-dependent effect. It is filed as functional, organism-based. The essentials:
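Broth microdilution MBC against clinical H. pylori isolates (cagA by PCR; stocks kept frozen in Columbia broth with 20% glycerol). Compound dissolved in water with 4% DMSO, filter-sterilized, double diluted in Brucella broth with 10% fetal bovine serum. Inoculum about 10^6 CFU/mL from 48 h microaerobic Brucella agar-BFS cultures. Plates held microaerobically at 37 °C for 24 and 48 h. Each well was then spotted onto Columbia-blood agar for 3-5 days. MBC is the lowest concentration giving no regrowth. Triplicate, mean ± SD.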

The test system of assay [2] is Helicobacter pylori. Description: Antibacterial activity against CagA-expressing Helicobacter pylori Ma01 isolated from chronic gastritis patient after 48 hrs compound exposure followed by incubation on Columbia-blood agar plate for 3 to 5 days. It is filed as functional. The essentials: (§1)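 Compound dissolved in water with 4% DMSO, filter-sterilized, and serially twofold diluted in Brucella broth with 10% bovine fetal serum. Inoculum from 48 h microaerobic Brucella agar-BFS cultures, added at approximately 10^6 CFU/mL final. Broth incubated microaerobically at 37 °C for 24 or 48 h, then each dilution subcultured onto Columbia-blood agar. MBC is the lowest concentration with no growth on subculture. Triplicate; mean ± SD.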

Assay [3] deals with Helicobacter pylori. Description: Antibacterial activity against CagA-expressing Helicobacter pylori G39 isolated from chronic gastritis patient after 24 hrs compound exposure followed by incubation on Columbia-blood agar plate for 3 to 5 days. It is filed as functional. Summed up:
as §1

Converted amounts (≈) assume the structure as drawn.

Turning to `Oc1ccc(/C=C/c2cc(O)cc(O)c2)cc1` [RESVERATROL], the Activity entry in assay [1] was “tde”. Moreover, the MBC (usually the lowest tested concentration that kills the bacteria rather than only halting them) amounted to 589 µg/mL (≈ 2580 µM) in assay [2] and 640 µg/mL (≈ 2800 µM) in assay [3].

(Values after ChEMBL document CHEMBL1932999, “Increased susceptibility to resveratrol of Helicobacter pylori strains isolated from patients with gastric carcinoma” (2011).)
